The source of these data is ChEMBL document CHEMBL1142606, “Antibiotic bisanthraquinones produced by a streptomycete isolated from a cyanobacterium associated with Ecteinascidia turbinata” (J Nat Prod, 2006).

Test [1] deals with Enterococcus faecalis. Nature of the test: Antibacterial activity against vancomycin-resistant Enterococcus faecalis ATCC 51299 after 18 hrs by broth dilution assay. It is filed as functional, organism-based. The settings on record: ATCC 51299, 18 h. The procedure, abridged: (§1)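 Broth dilution; MRSA ATCC 43300 in trypticase soy medium, VRE ATCC 51299 in brain heart infusion medium. Cultures grown 14 h on rotary shaker at 38 °C, diluted to A600 0.04-0.06, then further 10-fold, dispensed to microtiter wells. Compounds tested in dilution series, ten replicates each; growth read as A600 after 18 h; IC50 reported.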
For orientation: In broth dilution the organism is exposed to a series of concentrations in liquid medium.

Test [2] in a line: Cytotoxicity against human HCT 116 cells. It is filed as functional, cell-based.
The test system of test [3] is Staphylococcus aureus. Nature of the test: Antibacterial activity against methicillin-resistant Staphylococcus aureus ATCC 43300 after 18 hrs by broth dilution assay. The settings on record: ATCC 43300, 18 h. Type of test: functional, organism-based. In a few lines:
as §1

As for `CC1=CC(O)=C2C(=O)c3c(O)cccc3[C@@]34Oc5c(ccc6c5C(=O)c5c(O)cc(C)cc5C6=O)C23[C@@H]1[C@H](C)O4` (stereo partly specified), the IC50 (commonly the point on the concentration scale where inhibition reaches its midpoint) is 130 µM in test [1], 6.6 µM in test [2] and 31 µM in test [3].

As for `Cc1cc(O)c2c(c1)C(=O)c1ccc3c(c1C2=O)O[C@@]12O[C@@H](C)[C@H]4C31C(=C(O)C[C@@]4(C)O)C(=O)c1c(O)cccc12` (stereo partly specified), the IC50 came out at 2 µM in test [1], 3.3 µM in test [2] and 0.15 µM in test [3].

Regarding `Cc1cc(O)c2c(c1)C(=O)c1ccc3c(c1C2=O)O[C@@]12O[C@@H](C)[C@@]4(O)C31C(=C(O)C[C@@]4(C)O)C(=O)c1c(O)cccc12` (stereo partly specified), the IC50 in test [1] is 12 µM; in test [2], 5.6 µM; in test [3] it was 0.36 µM.

On to `CN(C)[C@@H]1C(O)=C(C(N)=O)C(=O)[C@@]2(O)C(O)=C3C(=O)c4c(O)cccc4[C@@](C)(O)[C@H]3C[C@@H]12` [TETRACYCLINE], for which the IC50 in test [1] was 0.7 µg/mL; in test [3] it was 0.2 µg/mL.
